Experimental data gathered from unrelated publications.
Each line is one published result; the experiments were not run side by side.
TYR: Tyrosinase (TYR, Homo sapiens, UniProt P14679)
ESR1: Estrogen receptor (ESR1, Homo sapiens, UniProt P03372)
MAPK14: Mitogen-activated protein kinase 14 (MAPK14, Homo sapiens, UniProt Q16539)
Si: Sucrase-isomaltase, intestinal (Si, Rattus norvegicus, UniProt P23739)

With Cc1ccc(C(C)C)cc1NC(=O)COC(=O)/C=C/c1ccccc1O the inhibition was 53.7% (TYR; enzyme activity; inhibitor; 50 µg/mL).
CN1CC(Oc2cnc(C#N)cc2-c2ccn3nc(NC(=O)C4CC4)cc3c2)C1 gave an inhibition of -8% (Eukaryotic translation initiation factor 2-alpha kinase 1 (EIF2AK1, Homo sapiens, UniProt Q9BQI3); enzyme activity; inhibitor; 1 µM).
Cc1ccc(C(C)C)cc1NC(=O)COC(=O)/C=C/c1ccc(Cl)cc1 has an inhibition of 57.4% (TYR; enzyme activity; inhibitor; 50 µg/mL).
The inhibition of O=C(c1ccc(Cl)cc1)N(Cc1ccccc1)C1CCCCC1 is reported as 28.5% (Glucocorticoid receptor (NR3C1, Homo sapiens, UniProt P04150); cell-free assay; 10 µM).
For O=C(CSc1nc2nccnc2c(=O)n1CCc1ccccc1)Nc1ccccc1, the inhibition was less than 20% (Phosphatidylinositol 3-kinase catalytic subunit type 3 (PIK3C3, Homo sapiens, UniProt Q8NEB9); enzyme activity; inhibitor; 10 µM).
O=C(c1ccc(F)cc1)N(Cc1ccccc1)C1CCCCC1 gave an inhibition of 2% (5-hydroxytryptamine receptor 1A (HTR1A, Homo sapiens, UniProt P08908); ligand displacement; radioligand; 10 µM).
For N#Cc1cc(Cn2c(N3CCCC3)nc3ccccc32)ccc1F, the inhibition was 16.1% (Alpha-2C adrenergic receptor (ADRA2C, Homo sapiens, UniProt P18825); ligand displacement; 10 µM).
O=C(Nc1ccc(S(=O)(=O)N2CCC(Cl)CC2)cc1)c1ccc([N+](=O)[O-])o1 has an inhibition of 0% (ESR1; ligand displacement; radioligand; 10 µM).
With O=C1N=C(N2CCCCN2)S/C1=C\c1ccc(F)cc1O the inhibition was less than 10% (Nociceptin receptor (OPRL1, Homo sapiens, UniProt P41146); ligand displacement; radioligand; 10 µM).
CCN(CC)CCNC(=O)c1c(C)[nH]c(/C=C2\C(=O)Nc3ccc(F)cc32)c1C gave an inhibition of -11% (MAPK14; enzyme activity; inhibitor; 0.3 µM).
With O=c1c(O[C@@H]2O[C@H](CO)[C@@H](O)[C@H](O)[C@H]2O)c(-c2ccc(O)c(O)c2)oc2cc(O)cc(O)c12 the inhibition was 21.4% (Si; enzyme activity; inhibitor; 25 µg/mL).
The inhibition of CNC(=O)c1cc(Oc2ccc(NC(=O)Nc3ccc(Cl)c(C(F)(F)F)c3)cc2)ccn1 is reported as 61% (Abl2 (Mus musculus, UniProt Q4JIM5); enzyme activity; inhibitor; 10 µM).
With Oc1cccc(Nc2nc(-c3ccc(F)cc3F)cs2)c1 the inhibition was 11.2% (ESR1; cell-free assay; 10 µM).
For CCN(Cc1ccccc1C(F)(F)F)C(=O)C1CCN(S(=O)(=O)c2ccc3[nH]ncc3c2)CC1, the inhibition was 8% (ESR1; ligand displacement; radioligand; 10 µM).
For CN(C)C1CCN(CC#Cc2nn(C3CCCC3)c3nc(NCc4ccccc4)ncc23)C1 (stereo not shown), the inhibition was -1% (Inhibitor of nuclear factor kappa-B kinase subunit beta (IKBKB, Homo sapiens, UniProt O14920); enzyme activity; inhibitor; FRET; 0.1 µM).
For O=c1c(O[C@@H]2O[C@@H](CO)[C@H](O)[C@H]2O)c(-c2ccc(O)c(O)c2)oc2cc(O)cc(O)c12, the inhibition was 52.4% (Si; enzyme activity; inhibitor; 100 µg/mL).
With Cc1ccc(C(C)C)cc1NC(=O)COC(=O)/C=C/c1ccc(O)cc1 the inhibition was 55.8% (TYR; enzyme activity; inhibitor; 50 µg/mL).
The inhibition of O=C1OC[C@H]2OC(=O)c3cc(O)c(O)c(O)c3-c3c(O)c(O)c(O)c4c3C(=O)O[C@H]([C@H]3OC(=O)c5c-4c(O)c(O)c(O)c5[C@H]3O)[C@@H]2OC(=O)c2cc(O)c(O)c(O)c2-c2c1cc(O)c(O)c2O is reported as 28.4% (Si; enzyme activity; inhibitor; 50 µg/mL).
With Cc1ccc(Nc2nccc(N(C)c3ccc4c(C)n(C)nc4c3)n2)cc1S(N)(=O)=O the inhibition was 62% (MAPK14; enzyme activity; inhibitor; 10 µM).
